Source: PubChem (several laboratories)
APP 5'UTR act: activates APP 5'UTR luciferase reporter; activation, % at 2 µM; SH-SY5Y APP 5'UTR luciferase reporter, luminescence; zero percent = DMSO vehicle wells; AID 1276; 1% of 190,000 active;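 active = activation above a set limit, based on mean plus 3 SD of controls, cut at about 140% in these data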
STAT3 blocker: reduces IL-6 driven STAT3 reporter signal; U3A cells, IL-6 STAT3-luciferase reporter, luminescence; host cell line lacks STAT1; inhibition, % at 5.5 µM; 0.89% of 190,000 active; AID 862;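 active = inhibition above the mean inhibition across all screened compounds plus 3 SD, cut at about 44% in these data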;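 also: 0% = DMSO only wells and 100% = 100 µM nifuroxazide control wells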
STAT3 act: increases IL-6 driven STAT3 reporter signal; U3A cells, IL-6 STAT3-luciferase reporter, luminescence; 100% = signal with IL-6 EC80 alone; activation (% of control), % at 5.6 µM; 0.91% of 190,000 active; AID 871;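 active = activation above the screen-wide mean of compound activation plus 3 SD, cut at about 130% in these data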;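 also: 0% = background luminescence of wells with medium and substrate only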
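System – human U3A cells carrying STAT3-luciferase construct · Probe or stimulus – Interleukin-6, 33 ng/mL · Schedule – compound 1 h, then IL-6 6 h at 37 °C · Signal – luminescence from STAT3-driven luciferase reporter · Evaluation – percent of IL-6-only median luminescence · Benchmarks – IL-6-only high control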
STAT1 act: activators of IFN-gamma induced STAT1 signaling. NIH 3T3 STAT1-luciferase reporter, luminescence; 100% = IFN-gamma alone, no compound. activation (% of control), % at 5.5 µM. 2.6% of 200,000 active;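 active = activation above the screen-wide mean activation plus 3 SD, cut at about 130% in these data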;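 also: raw ratio to IFN-gamma control signal so 100% means no change and 0% no light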
NF-kB expr up: NF-kB expression increase, human neuronal cells; NF-kB reporter expression; hits give high values; fold change at 12.5 µM; 1.6% of 190,000 active; AID 1239; in the data active = fold change above about 3.3
STAT1 inh: inhibitors of IFN-gamma induced STAT1 signaling | NIH 3T3 STAT1-luciferase reporter, luminescence | inhibition, % at 5.5 µM | 0.35% of 200,000 active;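 active = inhibition above a set limit, the mean inhibition across all tested compounds plus 3 SD, cut at about 34% in these data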;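 also: 0% = IFN-gamma with DMSO and 100% = IFN-gamma with 300 µM nifuroxazide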
Starred values were filed as active, the others as inactive; . = not tested or not shown. Shown are actives, neighbours in structure and some others; about 4.9% of the full set was active somewhere.

SMILES | APP 5'UTR act | STAT3 blocker | STAT3 act | STAT1 act | NF-kB expr up | STAT1 inh
CCC(C)C(NC(=O)OC(C)(C)C)C(=O)NC(C(=O)NC(C)C(N)=O)C(C)C (configuration not stated) | 15 | 10 | 96 | 101 | 0.98 | -3
COc1cc(C(=O)/C=C/Nc2ccc(NC(C)=O)cc2)cc(OC)c1OC | -3 | 3 | 98 | 105 | 0.85 | -6
CCOC(=O)c1nn(-c2ccc(C)cc2)cc1O | 137* | 19 | 88 | 108 | 4.1* | -9
Oc1ccc(CN2CCc3ccccc3C2)c2cccnc12 | -87 | 8 | 94 | 93 | 5.2* | 7
Cn1c(Cl)c(C(=O)Nc2ccc(Cl)cc2)c2ccccc21 | 20 | -50 | 155* | 107 | 1.3 | -8
Cc1c(-c2ccc(Br)cc2)nc2ccccn12 | 129 | -14 | 118 | 148* | 2.4 | -53
CC(=O)/C(=C/c1ccccc1)C(=O)Nc1ccccc1C | 6 | 14 | 92 | 87 | 1.1 | 12
O=C(Nc1ccc(N2CCOCC2)c(Cl)c1)c1ccc(Br)o1 | 125 | 3 | 101 | 140* | 1.6 | -43
CCCCCCCCCCS(=O)(=O)N/N=C/c1ccc(O)cc1 | 7 | 2 | 101 | 100 | 1 | -1
COc1cc(NC(=S)N2CCN(c3ccccn3)CC2)cc(OC)c1 | -12 | -2 | 98 | 94 | 1.3 | 7
Cn1cccc1C(=O)C(=O)Nc1ccccc1C(F)(F)F | 57 | 13 | 91 | 139* | 1.8 | -43
COc1ccc(NC(=O)c2ccc3c(c2)OCO3)cc1Cl | 138* | 39 | 71 | 121 | 5* | -23
COc1cc(NC(=O)c2cccs2)c(C(=O)OCC(=O)c2cc(C)n(-c3ccc(F)cc3)c2C)cc1OC | 17 | 1 | 99 | 101 | 0.99 | -1
Cc1occc1C(=O)Nc1ccc(Br)cc1F | 26 | 7 | 99 | 130* | 1.8 | -32
C(=C\c1ccccc1)/CSc1ccccn1 | 54 | 14 | 94 | 136* | 2.2 | -39
Cc1nc(-c2ccc(C(=O)Nc3ccccc3F)cc2)cs1 | 112 | 88* | 25 | 31 | 3.4* | 75*
O=[N+]([O-])c1ccc(-c2nc3ccc([N+](=O)[O-])cc3[nH]2)cc1 | 30 | 18 | 94 | 131* | 1.4 | -35
COc1cccc(S(=O)(=O)Nc2ccc(C(=O)Nc3ccncc3)cc2)c1 | -5 | 1 | 98 | 86 | 0.98 | 15
O=C1NC(=O)/C(=C\c2ccc(OCc3cccc(C(=O)O)c3)c(Cl)c2)N1 | 79 | 73* | 42 | 33 | 1.1 | 71*
O=C1CCC2(C(=O)O)Sc3ccccc3N12 (configuration not stated) | 14 | -4 | 104 | 94 | 1.1 | 6
COc1cccc(/C=N/Nc2ncnc(N)c2[N+](=O)[O-])c1OC | 86 | 86* | 28 | 46 | 1.7 | 59*
COc1ccc(-c2cc(-c3ccc(OC)cc3)nc(-c3ccc4c(c3)NC(=O)CO4)c2)cc1 | -8 | 1 | 100 | 93 | 1.1 | 8
Cc1ccc(-c2nnc(SCC(=O)N/N=C/c3ccc(C)s3)n2-c2ccc(C)cc2)cc1 | -1 | -7 | 104 | 98 | 0.93 | 2
CCCSc1nsc(NC(=O)CC)n1 | 112 | 3 | 100 | 130* | 3.7* | -34
NC(=O)CC1NC(=O)c2cc([N+](=O)[O-])cc(I)c2OCCC(C(N)=O)NC(=O)[C@@H]2CCCN2C1=O (some centres not stated) | 1 | -12 | 108 | 99 | 1.4 | 1
SMILES | APP 5'UTR act | STAT3 blocker | STAT3 act | STAT1 act | NF-kB expr up | STAT1 inh
COc1ccc(-c2csc(Nc3ncccc3C)n2)cc1OC | 31 | 12 | 90 | 141* | 1 | -46
Cc1cc(-c2nc3ccccc3[nH]2)ccc1N | 107 | 29 | 79 | 116 | 5* | -20
CCOC(=O)c1c(CNc2ccncc2)n(C)c2cc(Br)c(O)cc12 | -24 | 2 | 100 | 105 | 0.92 | -8
O=C(NN=C1C2CC3CC1CC(Cl)(C3)C2)c1cccs1 | 141* | 5 | 97 | 128 | 1.4 | -31
CC1=CC(C)(C)[N+](C)(C)c2ccccc21 | 27 | 6 | 99 | 109 | 1.1 | -11
Clc1ccc(SCc2cn3ccccc3n2)cc1 | 95 | 7 | 95 | 133* | 3 | -37
Cc1cccn2cc(CSc3ccccc3N)nc12 | -3 | 12 | 90 | 139* | 3.2 | -65
COc1ccc(C(=O)Nc2ccc(/C(C)=N/NC(=O)c3ccccc3O)cc2)cc1OC | 13 | 0 | 103 | 129* | 0.77 | -32
Oc1ccc(Cl)cc1-c1cc(-c2ccco2)[nH]n1 | -12 | -39 | 134* | 111 | 1.6 | -12
COc1ccc(C2C(C(C)=O)=C(O)C(=O)N2c2ccc(Br)cn2)cc1 (configuration not stated) | 43 | -36 | 134* | 108 | 1.3 | -9
Cn1cccc1/C=N/NC(=O)c1sc2ccccc2c1Cl | 13 | 12 | 96 | 131* | 1.4 | -34
Cn1cc(/C=C/C(=O)N2CCCC(C(=O)c3cccc(C(F)(F)F)c3)C2)cn1 (configuration not stated) | 5 | 10 | 96 | 84 | 1.1 | 16
Clc1nnc(NN=C2CCCC2)c2ccccc12 | 25 | -25 | 126 | 108 | 1.1 | -8
CCc1ccc(C(=O)Nc2cc3c(cc2Cl)OCCCO3)cc1 | 89 | 15 | 91 | 150* | 4.6* | -54
Cc1ccc(C(=O)NCCc2ccc(F)cc2)s1 | 162* | 13 | 93 | 129* | 4.2* | -35
C/C(=N\NC(=O)c1nc2ccccn2c1C)c1ccco1 | -3 | 2 | 102 | 136* | 0.97 | -39
O=C(COC(=O)c1ccc2ncsc2c1)Nc1ncc(Cl)cc1Cl | 5 | 2 | 102 | 94 | 1.4 | 6
c1cnc(N2CCN(Cc3c[nH]c4ccccc34)CC2)nc1 | 5 | -13 | 116 | 98 | 1.1 | 2
N#Cc1cc2ccccc2nc1SCc1ccccn1 | 186* | -22 | 124 | 147* | 5.3* | -52
CCc1c(C(=O)Nc2ccc(OC)cc2)[nH]c(C)c1C(C)=O | 16 | -23 | 122 | 105 | 1.1 | -5
Cc1cc(C)cc(N(CC(=O)Nc2ccc(-c3nc4ccc(C)cc4s3)cc2)S(C)(=O)=O)c1 | 57 | 2 | 94 | 142* | 1.2 | -46
Cc1ccc(NC(=O)C2Cc3ccccc3C(=O)O2)cc1 (configuration not stated) | 52 | 13 | 92 | 135* | 1.7 | -39
Cc1nn(-c2ccccc2)c(N)c1N=Nc1ccc2ccccc2c1 | 76 | 1 | 107 | 140* | 3.9* | -44
O=C(COc1ccccc1[N+](=O)[O-])Nc1ccc2c(c1)OCO2 | 106 | 2 | 103 | 150* | . | -54
O=C(CCc1ccc(Oc2cc([N+](=O)[O-])cc([N+](=O)[O-])c2)cc1)N1CCCCCC1 | -4 | -6 | 103 | 81 | 1.3 | 20
Cc1ccc(Cl)cc1N(Cc1ccc(C(=O)NCc2cccnc2)cc1)S(=O)(=O)c1ccccc1 | 9 | 3 | 106 | 101 | 0.58 | -3
